Active and inactive are the calls of the source. No cut-off for these calls is given here.
Columns and labels:
[1] = molecular target: T1, Bombesin receptor subtype-3 (Homo sapiens, UniProt P32247); test: Displacement of [125I]-[D-Tyr6,beta-Ala11,Phe13,Nle14]bombesin from human BRS3 expressed in NFAT-CHO cells after 2 hrs by liquid scintillation counting; type: cell-based
T1 sequence (P32247 whole entry): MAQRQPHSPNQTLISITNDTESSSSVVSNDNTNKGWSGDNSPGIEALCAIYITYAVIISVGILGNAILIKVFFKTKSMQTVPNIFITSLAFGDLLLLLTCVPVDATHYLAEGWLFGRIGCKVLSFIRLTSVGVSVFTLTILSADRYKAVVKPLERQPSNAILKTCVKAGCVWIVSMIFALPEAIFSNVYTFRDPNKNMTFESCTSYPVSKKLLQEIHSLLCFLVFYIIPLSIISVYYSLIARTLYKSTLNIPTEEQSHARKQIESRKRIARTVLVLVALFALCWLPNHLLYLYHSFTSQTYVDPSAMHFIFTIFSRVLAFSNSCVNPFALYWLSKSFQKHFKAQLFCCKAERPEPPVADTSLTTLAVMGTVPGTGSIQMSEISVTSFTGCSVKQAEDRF
How it was run: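 Membranes (1–4 µg protein) from NFAT-CHO cells expressing human BRS-3, incubated with 0.3 pM 125I-dY-peptide and a range of test compound concentrations in 50 mM Tris pH 7.2, 5 mM MgCl2, 0.1% BSA, 2 h at room temperature; bound/free separated by GF/c filtration with PBS washes; filter radioactivity by scintillation counting; mean of at least three runs.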

[2] = molecular target: T1, Bombesin receptor subtype-3; test: Agonistic activity at human BRS3 expressed in HEK293AEO cells by aequorin bioluminescence assay; type: functional, cell-based
[3] = molecular target: T2, Bombesin receptor subtype-3 (Homo sapiens) (UniProt P32247); test: Agonistic activity at human BRS3 expressed in HEK293AEO at 10 uM cells by aequorin bioluminescence assay relative to dY peptide; type: functional, cell-based
T2 sequence (whole entry): T1 sequence (P32247 whole entry)

[4] = molecular target: T3, Bombesin receptor subtype-3 (Rattus norvegicus, UniProt Q8K418); test: Agonistic activity at rat BRS3 expressed in HEK293AEO at 10 uM by aequorin bioluminescence assay; type: functional
T3 sequence (Q8K418 whole entry): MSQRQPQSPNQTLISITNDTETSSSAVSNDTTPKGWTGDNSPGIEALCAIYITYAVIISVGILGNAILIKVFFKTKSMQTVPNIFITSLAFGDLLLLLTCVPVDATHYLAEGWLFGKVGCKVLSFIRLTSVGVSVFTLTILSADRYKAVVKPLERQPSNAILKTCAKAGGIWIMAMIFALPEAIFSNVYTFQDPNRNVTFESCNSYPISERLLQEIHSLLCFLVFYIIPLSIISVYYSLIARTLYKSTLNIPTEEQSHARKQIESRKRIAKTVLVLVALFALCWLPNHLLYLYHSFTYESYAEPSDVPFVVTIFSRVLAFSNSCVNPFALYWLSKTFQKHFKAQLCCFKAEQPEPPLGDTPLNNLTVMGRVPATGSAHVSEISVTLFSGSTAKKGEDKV

[5] = molecular target: T4, Bombesin receptor subtype-3 (Mus musculus, UniProt O54798); test: Agonistic activity at mouse BRS3 expressed in HEK293AEO cells by aequorin bioluminescence assay; type: functional, cell-based
T4 sequence (O54798 whole entry): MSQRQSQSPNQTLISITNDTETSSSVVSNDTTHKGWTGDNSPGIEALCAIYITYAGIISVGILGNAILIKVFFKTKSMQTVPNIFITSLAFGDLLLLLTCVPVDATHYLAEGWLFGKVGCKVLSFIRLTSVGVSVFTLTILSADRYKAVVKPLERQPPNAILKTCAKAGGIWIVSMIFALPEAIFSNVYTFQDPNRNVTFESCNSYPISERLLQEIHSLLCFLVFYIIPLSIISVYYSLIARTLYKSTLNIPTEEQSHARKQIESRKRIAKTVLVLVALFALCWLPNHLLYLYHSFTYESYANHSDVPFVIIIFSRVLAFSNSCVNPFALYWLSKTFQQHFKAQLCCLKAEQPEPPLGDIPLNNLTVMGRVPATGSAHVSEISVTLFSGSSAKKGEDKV

[6] = molecular target: T5, Bombesin receptor subtype-3 (Rattus norvegicus) (UniProt Q8K418); test: Agonistic activity at rat BRS3 expressed in HEK293AEO cells at by aequorin bioluminescence assay relative to dY peptide; type: functional, cell-based
T5 sequence (whole entry): T3 sequence (Q8K418 whole entry)

[7] = molecular target: T6, Bombesin receptor subtype-3 (Mus musculus) (UniProt O54798); test: Agonistic activity at mouse BRS3 expressed in HEK293AEO cells at 10 uM by aequorin bioluminescence assay relative to dY peptide; type: functional, cell-based
T6 sequence (whole entry): T4 sequence (O54798 whole entry)

[8] = molecular target: Neuromedin-B receptor (Homo sapiens, UniProt P28336); test: Displacement of [125I]-[D-Tyr6,beta-Ala11,Phe13,Nle14]bombesin from human bombesin BB1 receptor expressed in NFAT-CHO cells after 2 hrs by liquid scintillation counting; type: cell-based
[9] = molecular target: Gastrin-releasing peptide receptor (Homo sapiens, UniProt P30550); test: Displacement of [125I]-[D-Tyr6,beta-Ala11,Phe13,Nle14]bombesin from human bombesin BB2 receptor expressed in NFAT-CHO cells after 2 hrs by liquid scintillation counting; type: cell-based
[10] = Oral bioavailability in Sprague-Dawley rat at 4 mg/kg; type: ADME, organism-based; conditions: in vivo
How it was run: (§1)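 Sprague-Dawley rats given compound as solution in EtOH/PEG400/water (10:40:50), 1 mg/kg iv and 4 mg/kg po; clearance, steady-state volume of distribution, half-life, oral bioavailability and dose-normalised AUC derived.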

[11] = Clearance in Sprague-Dawley rat at 1 mg/kg, iv and 4 mg/kg, po; type: ADME, organism-based; conditions: in vivo; how it was run: as §1
[12] = Volume of distribution at steady state in Sprague-Dawley rat at 1 mg/kg, iv and 4 mg/kg, po; type: ADME, organism-based; conditions: in vivo, read-out: Vdss; how it was run: as §1
[13] = Half life in Sprague-Dawley rat at 1 mg/kg, iv and 4 mg/kg, po; type: ADME, organism-based; conditions: in vivo; how it was run: as §1
[14] = tested on: Rattus norvegicus; test: Reduction of food intake in rat at 25 ug, icv; type: functional; parameters: scale not given: the % may be the effect or the level left
How it was run: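 Rats dosed intracerebroventricularly with 25 µg; food intake compared with animals receiving vehicle (20% PG/water).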

[15] = tested on: Mus musculus; test: Effect on food intake in po dosed diet-induced obese mouse; type: functional, organism-based

Sequence of Gastrin-releasing peptide receptor (P30550 whole entry): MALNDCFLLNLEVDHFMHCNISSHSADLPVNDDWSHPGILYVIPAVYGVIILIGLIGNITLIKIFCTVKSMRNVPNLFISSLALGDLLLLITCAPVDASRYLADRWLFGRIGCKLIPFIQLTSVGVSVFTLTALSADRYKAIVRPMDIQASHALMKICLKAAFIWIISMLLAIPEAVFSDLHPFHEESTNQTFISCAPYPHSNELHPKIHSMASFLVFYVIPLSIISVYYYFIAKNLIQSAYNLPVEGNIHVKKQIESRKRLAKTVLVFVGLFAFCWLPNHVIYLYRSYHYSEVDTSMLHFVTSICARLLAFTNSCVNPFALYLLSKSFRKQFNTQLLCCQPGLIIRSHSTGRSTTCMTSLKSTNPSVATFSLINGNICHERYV
Sequence of Neuromedin-B receptor (P28336 whole entry): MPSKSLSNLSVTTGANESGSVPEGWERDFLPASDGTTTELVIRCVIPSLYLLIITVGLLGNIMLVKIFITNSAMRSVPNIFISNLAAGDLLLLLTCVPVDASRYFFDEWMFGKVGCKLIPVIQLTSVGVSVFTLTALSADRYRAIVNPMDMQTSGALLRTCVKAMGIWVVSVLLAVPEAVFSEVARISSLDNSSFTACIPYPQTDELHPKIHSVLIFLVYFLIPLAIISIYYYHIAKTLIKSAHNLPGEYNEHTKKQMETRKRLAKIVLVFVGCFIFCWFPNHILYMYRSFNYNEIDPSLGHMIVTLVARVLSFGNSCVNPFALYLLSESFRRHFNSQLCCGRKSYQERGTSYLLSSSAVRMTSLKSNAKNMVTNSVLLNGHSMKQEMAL

IC50 [1] [µM]	EC50 [2] [µM]	Activity [3] [%]	EC50 [4] [µM]	EC50 [5] [µM]	Activity [6] [%]	Activity [7] [%]	IC50 [8] [µM]	IC50 [9] [µM]	bioavailability [10] [%]	clearance [11] [mL/min/kg]	Vd [12] [L/kg]	half-life [13] [h]	Structure (SMILES)	Activity [14] [%]	Activity [15]
3.68	1.9	74	0.174	0.238	101	98	> 10	> 10	–	–	–	–	CCCCc1cnc(C(CCCO)Cc2ccc(-c3ccccc3C(=O)O)cc2)[nH]1 (centres undefined)	–	–
–	0.106	103	–	0.0063	–	105	–	–	19	1.02	0.128	1.54	CC(C)(C)Cc1cnc(CCc2ccc(-c3ccccc3C(=O)O)cc2)[nH]1	29	inactive

Reference: ChEMBL document CHEMBL1155395, “Discovery of substituted biphenyl imidazoles as potent, bioavailable bombesin receptor subtype-3 agonists” (Bioorg Med Chem Lett, 2010)
